Assay results published in ChEMBL document CHEMBL1149797, “Synthesis and in vitro antibacterial activities of novel oxazolidinones” (Eur J Med Chem, 2008).
In brackets after ≈: the same amount, converted by molar mass.

Assays:
[1] = system: Enterococcus faecalis; experiment: Antibacterial activity against Enterococcus faecalis ATCC 35550 by broth microdilution technique; assay type: functional
Outline: (§1)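 Broth microdilution per CLSI (NCCLS) guidelines. Compounds were dissolved in DMSO with water added to give an 80% DMSO stock, then diluted 1:10 to working solutions in water or medium. They were tested at 0.125, 0.25, 0.5, 1, 2, 4, 8 and 16 (two-fold series) against the final inoculum. Each run included sterility controls and vehicle controls (plain medium; 4%, 2%, 1% DMSO). MIC was read as growth inhibition.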

[2] = system: Staphylococcus epidermidis; experiment: Antibacterial activity against Staphylococcus epidermidis ATCC 155 by broth microdilution technique; assay type: functional; outline: as §1
[3] = system: Staphylococcus aureus; experiment: Antibacterial activity against Staphylococcus aureus ATCC 25923 by broth microdilution technique; assay type: functional; outline: as §1
[4] = system: Bacillus pumilus; experiment: Antibacterial activity against Bacillus pumilus ATCC 14884 by broth microdilution technique; assay type: functional; outline: as §1
[5] = system: Streptococcus pyogenes; experiment: Antibacterial activity against Streptococcus pyogenes ATCC 14289 by broth microdilution technique; assay type: functional; outline: as §1
[6] = system: Bacillus cereus; experiment: Antibacterial activity against Bacillus cereus ATCC 11778 by broth microdilution technique; assay type: functional; outline: as §1
[7] = system: Staphylococcus aureus; experiment: Antibacterial activity against linezolid-resistant Staphylococcus aureus NRS 119 with G 2576T mutation by broth microdilution technique; assay type: functional
Outline: (§2)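 Broth microdilution per NCCLS/CLSI. Compounds dissolved in DMSO with water added to give an 80% DMSO stock. Stock diluted 1:10 in 4-8% DMSO in water or medium to make the working solution. Tested at […]. Sterility controls run with each set. Inoculum viability controls included plain medium and 4%, 2% and 1% DMSO vehicle. MIC taken as growth inhibition.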

[8] = system: Enterococcus faecalis; experiment: Antibacterial activity against Enterococcus faecalis ATCC 14506 by broth microdilution technique; assay type: functional; outline: as §1
[9] = system: Streptococcus pneumoniae; experiment: Antibacterial activity against multidrug-resistant Streptococcus pneumoniae ATCC 700904 by broth microdilution technique; assay type: functional; outline: as §2
[10] = system: Staphylococcus aureus; experiment: Antibacterial activity against Staphylococcus aureus ATCC 9144 by broth microdilution technique; assay type: functional; outline: as §2
[11] = system: Staphylococcus aureus; experiment: Antibacterial activity against methicillin-resistant Staphylococcus aureus ATCC 700699 by broth microdilution technique; assay type: functional; outline: as §2
[12] = system: Enterococcus faecium; experiment: Antibacterial activity against vancomycin-resistant Enterococcus faecium ATCC 700221 by broth microdilution technique; assay type: functional; outline: as §2
[13] = system: Staphylococcus aureus; experiment: Antibacterial activity against linezolid-resistant Staphylococcus aureus NRS 120 with G 2576T mutation by broth microdilution technique; assay type: functional; outline: as §2
[14] = system: Enterococcus faecalis; experiment: Antibacterial activity against multidrug-resistant Enterococcus faecalis ATCC 700802 by broth microdilution technique; assay type: functional; outline: as §2
[15] = system: Staphylococcus aureus; experiment: Antibacterial activity against Staphylococcus aureus ATCC 29213 by broth microdilution technique; assay type: functional; outline: as §2
[16] = system: Staphylococcus aureus; experiment: Antibacterial activity against Staphylococcus aureus ATCC 14154 by broth microdilution technique; assay type: functional; outline: as §2
[17] = Half life in Sprague-Dawley rat at 30 mg/kg, po; assay type: ADME, organism-based; parameters: dose 30 mg/kg, route oral; details: in vivo
Outline: (§3)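 Male Sprague-Dawley rats, 8-10 weeks old, fasted 18 h, fed again 4 h after dosing, water ad libitum. Oral dose of 30 mg/kg as a homogeneous suspension in 0.5% w/v CMC in normal saline. Serial retro-orbital samples into heparinized tubes; plasma separated at ambient temperature and assayed at once by HPLC with calibrators in drug-free rat plasma. Cmax, tmax, AUC0-∞ and t1/2 calculated.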

[18] = Cmax in Sprague-Dawley rat at 10 mg/kg, iv; assay type: ADME, organism-based; parameters: dose 10 mg/kg, route intravenous; details: in vivo
Outline: (§4)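 Male Sprague-Dawley rats, 8-10 weeks old, fasted 18 h, with food returned 4 h post-dose and water free. The compound was given as a clear solution in PEG-400/cremophore/ethanol/propylene glycol/saline via the tail vein at 10 mg/kg. Retro-orbital blood went into heparinized tubes at intervals, and plasma was spun and analysed immediately by HPLC against spiked rat-plasma calibrators. Cmax, tmax, AUC0-∞ and t1/2 were derived.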

[19] = Tmax in Sprague-Dawley rat at 10 mg/kg, iv; assay type: ADME, organism-based; parameters: dose 10 mg/kg, route intravenous; details: in vivo; outline: as §4
[20] = Cmax in Sprague-Dawley rat at 30 mg/kg, po; assay type: ADME, organism-based; parameters: dose 30 mg/kg, route oral; details: in vivo; outline: as §3
[21] = AUC in Sprague-Dawley rat at 30 mg/kg, po; assay type: ADME, organism-based; parameters: dose 30 mg/kg, route oral; details: plasma; outline: as §3
[22] = Half life in Sprague-Dawley rat at 10 mg/kg, iv; assay type: ADME, organism-based; parameters: dose 10 mg/kg, route intravenous; details: in vivo
Outline: as §4, with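 “The” for “Male Sprague-Dawley rats, 8-10 weeks old, fasted 18 h, with food returned 4 h post-dose and water free. The”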

[23] = AUC in Sprague-Dawley rat at 10 mg/kg, iv; assay type: ADME, organism-based; parameters: dose 10 mg/kg, route intravenous; details: plasma; outline: as §4
[24] = Tmax in Sprague-Dawley rat at 30 mg/kg, po; assay type: ADME, organism-based; parameters: dose 30 mg/kg, route oral; details: in vivo; outline: as §3
[25] = Bioavailability in Sprague-Dawley rat at 30 mg/kg, po; details: in vivo
[26] = Tmax in Sprague-Dawley rat at 25 mg/kg, po; assay type: ADME, organism-based; parameters: dose 25 mg/kg, route oral; details: in vivo

Row | MIC [1] | MIC [2] | MIC [3] | MIC [4] | MIC [5] | MIC [6] | Compound | MIC [7] | MIC [9] | MIC [11] | MIC [12] | MIC [13] | MIC [16] | further results
1 | 2 µg/mL (≈ 4.11 µM) | 1 µg/mL (≈ 2.06 µM) | 4 µg/mL (≈ 8.22 µM) | 4 µg/mL (≈ 8.22 µM) | 1 µg/mL (≈ 2.06 µM) | 2 µg/mL (≈ 4.11 µM) | CC(=O)NC[C@H]1CN(c2ccc(N3CCN(C(=O)/C=C/c4ccc(CO)o4)CC3)c(F)c2)C(=O)O1 |  |  |  |  |  |  | 
2 | 1 µg/mL (≈ 2.19 µM) | 0.5 µg/mL (≈ 1.1 µM) | 1 µg/mL (≈ 2.19 µM) | 1 µg/mL (≈ 2.19 µM) | 0.5 µg/mL (≈ 1.1 µM) | 1 µg/mL (≈ 2.19 µM) | CC(=O)NC[C@H]1CN(c2ccc(N3CCN(C(=O)/C=C/c4ccoc4)CC3)c(F)c2)C(=O)O1 |  |  |  |  |  |  | 
3 | 0.5 µg/mL (≈ 0.989 µM) | 1 µg/mL (≈ 1.98 µM) | 2 µg/mL (≈ 3.96 µM) | 0.5 µg/mL (≈ 0.989 µM) | 0.12 µg/mL (≈ 0.237 µM) | 0.25 µg/mL (≈ 0.495 µM) | CC(=O)NC[C@H]1CN(c2ccc(N3CCN(C(=O)/C=C/c4c[nH]c5ccccc45)CC3)c(F)c2)C(=O)O1 |  |  |  |  |  |  | 
4 | 2 µg/mL (≈ 4.28 µM) | 0.5 µg/mL (≈ 1.07 µM) | 1 µg/mL (≈ 2.14 µM) | 1 µg/mL (≈ 2.14 µM) | 0.5 µg/mL (≈ 1.07 µM) | 1 µg/mL (≈ 2.14 µM) | CC(=O)NC[C@H]1CN(c2ccc(N3CCN(C(=O)/C=C/c4cccnc4)CC3)c(F)c2)C(=O)O1 |  |  |  |  |  |  | 
5 | 2 µg/mL (≈ 4.13 µM) | 2 µg/mL (≈ 4.13 µM) | 4 µg/mL (≈ 8.26 µM) | 1 µg/mL (≈ 2.06 µM) | 1 µg/mL (≈ 2.06 µM) | 2 µg/mL (≈ 4.13 µM) | CC(=O)NC[C@H]1CN(c2ccc(N3CCN(C(=O)/C=C/c4ccc(C=O)o4)CC3)c(F)c2)C(=O)O1 |  |  |  |  |  |  | 
6 | > 16 µg/mL | > 16 µg/mL | > 16 µg/mL | > 16 µg/mL | > 16 µg/mL | > 16 µg/mL | CC(=O)NC[C@H]1CN(c2ccc(N3CCN(C(=O)/C=C/c4ccc(C(=O)[O-])o4)CC3)c(F)c2)C(=O)O1.[Na+] |  |  |  |  |  |  | 

Further lines, the compound ahead of its results:

Row | Compound | MIC [1] | MIC [2] | MIC [3] | MIC [4] | MIC [5] | MIC [6] | MIC [7] | MIC [9] | MIC [11] | MIC [12] | MIC [13] | MIC [16] | further results
7 | CC(=O)NC[C@H]1CN(c2ccc(N3CCN(C(=O)/C=C/c4ccc([N+](=O)[O-])s4)CC3)c(F)c2)C(=O)O1 | 0.5 µg/mL (≈ 0.966 µM) | ≤ 0.12 µg/mL | 0.25 µg/mL (≈ 0.483 µM) | 0.5 µg/mL (≈ 0.966 µM) | 0.12 µg/mL (≈ 0.232 µM) | 1 µg/mL (≈ 1.93 µM) | 4 µg/mL (≈ 7.73 µM) | ≤ 0.125 µg/mL | 0.25 µg/mL (≈ 0.483 µM) | 0.5 µg/mL (≈ 0.966 µM) | 4 µg/mL (≈ 7.73 µM) | 0.25 µg/mL (≈ 0.483 µM) | MIC [8]: 0.25 µg/mL (≈ 0.483 µM); MIC [10]: 0.25 µg/mL (≈ 0.483 µM); MIC [14]: 0.5 µg/mL (≈ 0.966 µM); MIC [15]: 0.25 µg/mL (≈ 0.483 µM)
8 | CC(=O)NC[C@H]1CN(c2ccc(N3CCN(C(=O)/C=C/c4ccc(C(=O)O)o4)CC3)c(F)c2)C(=O)O1 | > 16 µg/mL | > 16 µg/mL | > 16 µg/mL | > 16 µg/mL | > 16 µg/mL | > 16 µg/mL |  |  |  |  |  |  | 
9 | CC(=O)NC[C@H]1CN(c2ccc([N+]3([O-])CCN(C(=O)/C=C/c4ccc([N+](=O)[O-])o4)CC3)c(F)c2)C(=O)O1 | 1 µg/mL (≈ 1.93 µM) | 0.12 µg/mL (≈ 0.232 µM) | 0.5 µg/mL (≈ 0.966 µM) |  | 0.12 µg/mL (≈ 0.232 µM) |  | 2 µg/mL (≈ 3.86 µM) | 0.25 µg/mL (≈ 0.483 µM) | 0.5 µg/mL (≈ 0.966 µM) | 0.5 µg/mL (≈ 0.966 µM) | 2 µg/mL (≈ 3.86 µM) | 1 µg/mL (≈ 1.93 µM) | half-life [17]: 58.2 min; Cmax [18]: 9180 ng/mL; Tmax [19]: 0 h; Cmax [20]: 1210 ng/mL; AUC [21]: 1870 ng·h/mL; half-life [22]: 57 min; AUC [23]: 1030 ng·h/mL; Tmax [24]: 10.2 min; MIC [14]: 1 µg/mL (≈ 1.93 µM); bioavailability [25]: 60%; MIC [15]: 1 µg/mL (≈ 1.93 µM)
10 | CC(=O)NC[C@H]1CN(c2ccc(N3CCN(C(=O)CO)CC3)c(F)c2)C(=O)O1 [EPEREZOLID] | 2 µg/mL (≈ 5.07 µM) | 2 µg/mL (≈ 5.07 µM) | 2 µg/mL (≈ 5.07 µM) | 1 µg/mL (≈ 2.54 µM) | 0.5 µg/mL (≈ 1.27 µM) | 2 µg/mL (≈ 5.07 µM) | > 16 µg/mL | 0.5 µg/mL (≈ 1.27 µM) | 1 µg/mL (≈ 2.54 µM) | 1 µg/mL (≈ 2.54 µM) | > 16 µg/mL | 1 µg/mL (≈ 2.54 µM) | MIC [8]: 1 µg/mL (≈ 2.54 µM); MIC [10]: 2 µg/mL (≈ 5.07 µM); MIC [14]: 1 µg/mL (≈ 2.54 µM); MIC [15]: 2 µg/mL (≈ 5.07 µM)
11 | CC(=O)NC[C@H]1CN(c2ccc(N3CCOCC3)c(F)c2)C(=O)O1 [LINEZOLID] |  | 1 µg/mL (≈ 2.96 µM) |  | 0.5 µg/mL (≈ 1.48 µM) | 1 µg/mL (≈ 2.96 µM) | 2 µg/mL (≈ 5.93 µM) | > 16 µg/mL | 0.25 µg/mL (≈ 0.741 µM) | 1 µg/mL (≈ 2.96 µM) | 1 µg/mL (≈ 2.96 µM) | > 16 µg/mL | 1 µg/mL (≈ 2.96 µM) | Tmax [19]: 0 h; Tmax [26]: 18.6 min
